# Compound activity (PubChem BioAssay)
# CHRM4 antagonist = human M4 muscarinic receptor antagonists, primary screen, CHO cells, Fluo-8 calcium fluorescence. CHO-hM4 cells, ACh EC80. inhibition, % at 3 µM. 360,000 compounds, 0.73% hits. AID 624125, 2012;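 active means inhibition above its plate's cutoff, the mean inhibition of sample wells plus 3 SD, cut at about 27% in these data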
# Target sequence (P08173 whole entry, looked up): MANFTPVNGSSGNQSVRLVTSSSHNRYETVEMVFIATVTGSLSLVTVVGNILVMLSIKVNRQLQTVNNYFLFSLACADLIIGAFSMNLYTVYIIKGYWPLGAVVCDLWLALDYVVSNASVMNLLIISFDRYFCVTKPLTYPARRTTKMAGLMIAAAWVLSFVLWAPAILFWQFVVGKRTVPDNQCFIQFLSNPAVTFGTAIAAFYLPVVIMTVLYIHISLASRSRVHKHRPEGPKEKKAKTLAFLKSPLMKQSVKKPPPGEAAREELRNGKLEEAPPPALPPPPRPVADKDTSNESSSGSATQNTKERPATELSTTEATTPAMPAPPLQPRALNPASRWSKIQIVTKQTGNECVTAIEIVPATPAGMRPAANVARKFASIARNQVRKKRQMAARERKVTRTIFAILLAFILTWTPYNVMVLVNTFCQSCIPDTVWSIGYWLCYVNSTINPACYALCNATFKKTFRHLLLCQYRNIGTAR
# M5 antag = human M5 muscarinic receptor antagonists, primary screen, CHO cells, Fluo-8 calcium fluorescence; AID 624040, 2012; 360,000 compounds, 0.59% hits; CHO-hM5 cells, ACh EC80; Muscarinic acetylcholine receptor M5 (Homo sapiens), P08912; inhibition, % at 3 µM;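 active means inhibition above a per-plate cutoff, the mean of that plate's test compounds plus 3 SD, cut at about 27% in these data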
# CHRM5 PAM = human M5 muscarinic receptor positive allosteric modulators, primary screen, CHO-K1 cells, Fluo-8 calcium fluorescence | Muscarinic acetylcholine receptor M5 (Homo sapiens), P08912 | CHO-K1 hM5, ACh EC20 PAM; 0% = ACh EC20, 100% = ACh EC100 | activation, % at 3 µM | 360,000 compounds, 0.3% hits | AID 624038, 2012;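 active means activation above the run cutoff, the mean activation of all test compounds plus 3 SD, cut at about 18% in these data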
#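 system = human M5 receptor in CHO-K1 cells | compound = one concentration, 3 µM final (nominal) | schedule = Post-acetylcholine fluorescence recording 140 s | signal = Fluo-8 calcium dye fluorescence, kinetic read | benchmarks = low control EC20 acetylcholine (0%), high control EC100 acetylcholine (100%) | repeats = singlicate, one well per test compound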
# M4 ag = human M4 muscarinic receptor agonists, primary screen, CHO-K1 cells, Fluo-8 calcium fluorescence; Muscarinic acetylcholine receptor M4 (Homo sapiens), P08173; CHO-K1 hM4/Gqi5; vehicle 0%, full acetylcholine response 100%; activation, % at 3 µM; 360,000 compounds, 0.14% hits; AID 624127, 2012;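 active means activation above the run mean over all test wells plus 3 SD, cut at about 32% in these data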;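 further: peak over basal fluorescence ratio per well then scaled between controls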
# M4 PAM = human M4 muscarinic receptor positive allosteric modulators, primary screen, CHO-K1 cells, Fluo-8 calcium fluorescence. Muscarinic acetylcholine receptor M4 (Homo sapiens), P08173. CHO-K1 hM4/Gqi5, ACh EC20; 0% = ACh EC20, 100% = maximal ACh. activation, % at 3 µM. 360,000 compounds, 0.4% hits. AID 624126, 2012;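 active means activation above its plate's cutoff, the mean activation of sample wells plus 3 SD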
# M5 ag = human M5 muscarinic receptor agonists, primary screen, CHO-K1 cells, Fluo-8 calcium fluorescence; activation, % at 3 µM; CHO-K1 hM5 cells; 0% DMSO wells, 100% maximal acetylcholine response; 360,000 compounds, 0.19% hits;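 active means activation above the run's mean over test compounds plus 3 SD, cut at about 23% in these data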;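 further: signal is peak over basal fluorescence ratio across the kinetic read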
# Numbers stand for hits; 0 = inactive. Shown are actives, neighbours in structure and some others; about 1.9% of the full set was active somewhere.
SMILES,CHRM4 antagonist,M5 antag,CHRM5 PAM,M4 ag,M4 PAM,M5 ag
C=C1c2cc(C)ccc2NC(=O)N1c1ccc(C)cc1,0,0,0,0,29,0
Cc1ccc(NC(=O)Cc2c(Cl)cccc2Cl)cc1S(=O)(=O)N(C)C,0,0,0,0,0,0
COc1ccc(-n2nc(C(=O)NCC(=O)NCCCN3CCCCCC3)c3ccccc3c2=O)cc1Cl,32,0,0,0,0,0
COc1ccccc1Cc1noc(COc2cccc(C)c2C)n1,0,0,0,0,34.1,0
CC1(C)NC(=O)N(CC(=O)OCC(=O)Nc2cccc(F)c2)C1=O,0,0,37.4,0,0,0
CCN(CC)S(=O)(=O)c1ccc(OCCNS(C)(=O)=O)cc1,0,29.4,0,0,0,0
COc1ccc(-c2cc(CCCC(=O)N3CCN(c4ccc(OC)cc4)CC3)no2)cc1,0,0,0,0,0,0
NCCCCCc1nnc(SC/C=C/c2ccccc2)o1,38,0,0,0,0,0
CCNC(=S)NNC(=O)CC(C)C,0,0,0,0,0,0
Cc1ccc(C)c(N2CCN(C(=O)C(Cc3ccccc3)n3cccc3)CC2)c1 (stereo not drawn),0,0,0,0,0,41.7
Cc1ccc(OCCN2C(=O)C(=O)c3cc(C)ccc32)cc1,0,0,0,0,0,0
CCN(CC)CCC#CC(O)(c1ccccc1)c1ccccc1,84,99,0,0,0,0
CCOC(=O)c1c(S(=O)(=O)NCC(=O)Nc2ccc(F)cc2F)c(C)n(C)c1C,0,0,0,0,17.9,0
CCCC(CCC(=O)NC1CCCCC1)C(=O)O (stereo not drawn),0,0,0,0,0,0
Cn1nnnc1SCC(=O)NCc1ccccc1,0,0,0,0,0,0
CCCc1nnc(NC(=O)c2ccncc2)s1,0,0,0,0,0,0
COc1ccc(/C=C/C(=O)NC(=S)N2CCN(c3ccccn3)CC2)cc1OC,0,0,0,0,0,0
CCN(CC)c1ccc(C(=C2C=CC(=[N+](CC)CC)C=C2)c2ccccc2)cc1,99,85,0,66,0,30
Cc1ccccc1S(=O)(=O)NC1OC(=O)C(Cl)=C1Cl (stereo not drawn),0,0,0,0,0,0
COc1ccc(/C=C2\SC(=O)N(CCc3nnc(N)s3)C2=O)cc1,0,0,0,0,0,0
CCOC(=O)CN1C(=O)CSc2ccccc21,33,0,0,0,0,0
COc1ccc(C(=O)NC(=S)NNC(=O)c2ccc(C)cc2)cc1,0,0,0,118,0,75
COc1ccc(S(=O)(=O)N2CCSCC2)cc1C(N)=O,0,0,0,0,14.1,0
CCN(CC)CCOC(=O)C1(c2ccccc2)CCCC1,98,99,0,0,0,0
COc1cc(/C=C/C(=O)/C=C(O)/C=C/c2ccc(O)c(OC)c2)ccc1O,32.2,36.8,0,44.2,0,39.0
CCCN(C(=O)Cc1coc2cc(C)c(C)cc12)c1c(N)n(Cc2ccccc2)c(=O)[nH]c1=O,0,0,0,0,0,0
Cn1[nH]c(C(F)(F)F)c(C=Nc2ccc(Cl)cc2)c1=O,0,0,0,0,0,0
CCN(CC(=O)Nc1ccc2c(c1)OCCO2)C(=O)/C=C/c1ccc(OC)cc1OC,0,0,0,0,0,0
Cc1c(N=Cc2c(O)n(C)c(=O)c3ccccc23)c(=O)n(-c2ccccc2)n1C,0,0,0,0,0,0
